Test results reported in ChEMBL document CHEMBL1268918, “1,3-Benzoxazole-4-carbonitrile as a novel antifungal scaffold of β-1,6-glucan synthesis inhibitors” (Bioorg Med Chem, 2010).
Converted amounts (≈) assume the structure as drawn. The source made the active and inactive calls. The rule behind the calls is not given here.

Key:
Pichia kudriavzevii [1] = test: Antifungal activity against Candida krusei ATCC 44507 assessed as concentration required to 80% growth inhibition using alamar blue staining after 18 to 72 hrs by microdilution method; format: functional
Procedure, shortened: (§1)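 Serial dilution in YPD medium (1% yeast extract, 2% peptone, […]), incubated at 37 °C. Inoculum was 1×10³–1×10⁴ cells/mL and incubation 18–72 h, both chosen per strain. MIC-1 is the lowest concentration giving 80% inhibition relative to a drug-free control.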

Nakaseomyces glabratus [2] = test: Antifungal activity against Candida glabrata ATCC 48435 assessed as concentration required to 80% growth inhibition using alamar blue staining after 18 to 72 hrs by microdilution method; format: functional; procedure, shortened: as §1
Candida albicans [3] = test: Antifungal activity against FLCZ-susceptible Candida albicans ATCC 90028 assessed as concentration required to 80% growth inhibition using alamar blue staining after 18 to 72 hrs by microdilution method; format: functional
Procedure, shortened: (§2)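 Serial broth microdilution in YPD medium (1% yeast extract, 2% peptone, […]). Starting cell density (1 × 10³–1 × 10⁴ cells/mL) and incubation time (18–72 h) were set per strain by growth speed. MIC-1 is the lowest drug concentration giving 80% growth inhibition relative to the drug-free control.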

Candida tropicalis [4] = test: Antifungal activity against Candida tropicalis ATCC 44508 assessed as concentration required to 80% growth inhibition using alamar blue staining after 18 to 72 hrs by microdilution method; format: functional; conditions: read-out: MIC; procedure, shortened: as §1
[5] = Solubility in water at pH 6.8; format: physicochemical
[6] = Octanol-phosphate buffer partition coefficient, log D of the compound at pH 7.4; format: physicochemical
Procedure, shortened: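 Compound was shaken 30 min in equal volumes of n-octanol and phosphate-buffered saline at pH 7.4, then centrifuged at 3000 rpm for 10 min. Each layer was assayed by LC/MS, and log D was taken from the partition ratio.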

Candida albicans [7] = test: Antifungal activity against FLCZ-resistant Candida albicans ATCC MYA-573 assessed as concentration required to 80% growth inhibition using alamar blue staining after 18 to 72 hrs by microdilution method; format: functional; procedure, shortened: as §2
Pichia kudriavzevii [8] = test: Antifungal activity against Candida krusei ATCC 44507 assessed as concentration required to 50% growth inhibition using alamar blue staining after 18 to 72 hrs by microdilution method; format: functional
Procedure, shortened: (§3)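 Serial broth microdilution in RPMI 1640 with 0.165 M MOPS. Inoculum was 1×10³–1×10⁴ cells/mL and incubation ran 18–72 h, both set per strain by growth rate, at 30 °C. MIC-2 is the lowest drug concentration giving 50% growth inhibition versus a drug-free control.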

Candida tropicalis [9] = test: Antifungal activity against Candida tropicalis IAM 4965 assessed as concentration required to 50% growth inhibition using alamar blue staining after 18 to 72 hrs by microdilution method; format: functional; procedure, shortened: as §3
Nakaseomyces glabratus [10] = test: Antifungal activity against Candida glabrata ATCC 48435 assessed as concentration required to 50% growth inhibition using alamar blue staining after 18 to 72 hrs by microdilution method; format: functional; procedure, shortened: as §3
Candida albicans [11] = test: Antifungal activity against Candida albicans ATCC 24433 assessed as concentration required to 50% growth inhibition using alamar blue staining after 18 to 72 hrs by microdilution method; format: functional; procedure, shortened: as §3
Saccharomyces cerevisiae = test: Antifungal activity against Saccharomyces cerevisiae YPH500 assessed as concentration required to 50% growth inhibition using alamar blue staining after 18 to 72 hrs by microdilution method; format: functional; procedure, shortened: as §3
[12] = Metabolic stability in human liver microsomes at 1 uM after 30 mins; format: ADME, Microsome; conditions: read-out: Stability
Procedure, shortened: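 Compound was preincubated with human liver microsomes (0.5 mg/mL protein) in sodium phosphate buffer pH 7.4 for 20 min at 37 °C. NADPH started the reaction, and MeOH stopped it after 30 min. Samples were centrifuged at 4 °C, and parent loss was quantified by LC/MS/MS.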

Candida albicans [13] = test: Antifungal activity against FLCZ-susceptible Candida albicans ATCC 90028 assessed as reduction of chitin level up to 4 ug/ml after 3 hrs by [14C]-glucose incorporation assay; format: functional, organism-based
Procedure, shortened: (§4)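 Exponentially growing cells were suspended in RPMI 1640 to about 0.7 A595, then drug (0–4 µg/mL) and [14C]-glucose were added. Incubation was 3 h at 30 °C with occasional shaking. Cells were heated in 3% NaOH at 80 °C for 1 h. Mannan was taken from the supernatant by Fehling's reaction, and the insoluble residue was digested overnight with Zymolyase 100T. β-1,3-glucan counts were obtained as glucan minus β-1,6-glucan.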

Candida albicans [14] = test: Antifungal activity against FLCZ-susceptible Candida albicans ATCC 90028 assessed as reduction of beta-1,3-glucan level up to 4 ug/ml after 3 hrs by [14C]-glucose incorporation assay; format: functional, organism-based; procedure, shortened: as §4
Candida albicans [15] = test: Antifungal activity against FLCZ-susceptible Candida albicans ATCC 90028 assessed as reduction of beta-1,6-glucan level after 3 hrs by [14C]-glucose incorporation assay; format: functional, organism-based
Procedure, shortened: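 Exponentially growing cells suspended in RPMI 1640 to absorbance ~0.7 at 595 nm; drug and [14C]-glucose added, incubated 30 °C with occasional shaking. After 3 h, cells heated in 3% NaOH at 80 °C for 1 h; mannan taken from supernatant by Fehling's reaction; insoluble residue digested with Zymolyase 100T overnight; radioactivity per fraction measured. Tested 0.016–4 µg/mL.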

Candida albicans [16] = test: Antifungal activity against FLCZ-susceptible Candida albicans ATCC 90028 assessed as reduction of mannan level up to 4 ug/ml after 3 hrs by [14C]-glucose incorporation assay; format: functional, organism-based; procedure, shortened: as §4

Structure (SMILES)	MIC (Pichia kudriavzevii [1]) [mg/L]	MIC (Nakaseomyces glabratus [2]) [mg/L]	MIC (Candida albicans [3]) [mg/L]	MIC (Candida tropicalis [4]) [mg/L]	solubility [5] [mg/mL]	logD [6]	MIC (Candida albicans [7]) [mg/L]	MIC (Pichia kudriavzevii [8]) [mg/L]	MIC (Candida tropicalis [9]) [mg/L]	MIC (Nakaseomyces glabratus [10]) [mg/L]	MIC (Candida albicans [11]) [mg/L]	MIC (Saccharomyces cerevisiae) [mg/L]	remaining at 0.5 h, 1 µM [12] [%]	Activity (Candida albicans [13])	Activity (Candida albicans [14])	Activity (Candida albicans [15])	Activity (Candida albicans [16])
Cc1c(-c2ccccc2)c(N2CC[C@H](N(C)C)C2)c2oc(N)nc2c1C#N	2 (≈ 5.53 µM)	0.125 (≈ 0.346 µM)	1 (≈ 2.77 µM)	0.5 (≈ 1.38 µM)	0.018 (≈ 49.8 µM)	3.3	2 (≈ 5.53 µM)	–	–	–	–	–	–	–	–	–	–
CN(C)[C@H]1CCN(c2c(-c3ccccc3)cc(C#N)c3oc(C(C)(C)C)nc23)C1	–	–	–	–	–	–	–	> 16	> 4	> 4	> 4	4 (≈ 10.3 µM)	–	–	–	–	–
CN(C)[C@H]1CCN(c2c(-c3ccccc3)cc(C#N)c3nc(C(C)(C)C)oc23)C1	–	–	–	–	0.016 (≈ 41.2 µM)	3.8	–	16 (≈ 41.2 µM)	0.5 (≈ 1.29 µM)	0.25 (≈ 0.643 µM)	16 (≈ 41.2 µM)	0.25 (≈ 0.643 µM)	8	–	–	–	–
Cc1c(-c2ccccc2)c(N2CC[C@H](N(C)C)C2)c2oc(C3CCCC3)nc2c1C#N	2 (≈ 4.82 µM)	0.032 (≈ 0.0772 µM)	0.125 (≈ 0.302 µM)	0.063 (≈ 0.152 µM)	< 0.002	4.9	0.125 (≈ 0.302 µM)	–	–	–	–	–	–	–	–	–	–
Cc1c(-c2ccccc2)c(N2CC[C@H](N(C)C)C2)c2oc(C3=CCCC3)nc2c1C#N	16 (≈ 38.8 µM)	0.5 (≈ 1.21 µM)	4 (≈ 9.7 µM)	1 (≈ 2.42 µM)	< 0.002	5.2	4 (≈ 9.7 µM)	–	–	–	–	–	–	–	–	–	–
CN[C@H]1CCN(c2c(-c3ccccc3)c(C)c(C#N)c3nc(C(C)(C)C)oc23)C1.Cl	> 4	0.125	0.25	0.063	0.12	3.4	0.25	> 16	0.25	0.125	16	0.125	54	inactive	inactive	Dose-dependent effect	inactive
Cc1c(-c2ccccc2)c(N2CC[C@H](N(C)C)C2)n2c(nc3ccccc32)c1C#N	–	–	–	–	0.005 (≈ 12.6 µM)	–	–	0.125 (≈ 0.316 µM)	0.25 (≈ 0.632 µM)	0.063 (≈ 0.159 µM)	> 4	0.004 (≈ 0.0101 µM)	–	–	–	–	–
Cc1c(-c2ccccc2)c(N2CC[C@H](N(C)C)C2)c2[nH]c(C(C)(C)C)nc2c1C#N	–	–	–	–	0.008 (≈ 19.9 µM)	4.7	–	> 16	2 (≈ 4.98 µM)	0.5 (≈ 1.25 µM)	4 (≈ 9.96 µM)	0.5 (≈ 1.25 µM)	21	–	–	–	–
